Test results taken from the array DNA melting data of Ke et al. (doi:10.1101/2024.01.08.574731).

What was measured:
[1] = melting temperature; fluorescence melt of hairpins on a sequencing array, two-state fit, raised by 9.35 °C to match UV melts; conditions: sodium 0.088 M
How it was run: (§1)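 In 50 mM Na-HEPES pH 8.0 containing 25 mM NaCl, hairpins from the library on a sequenced MiSeq flow cell were imaged for Cy3 fluorescence at 2.5 °C steps up to 60 °C, with Cy3 and quencher oligos annealed. After normalisation to pre-quench Cy3 and to control constructs, two-state fits with bootstrapping gave melting temperature and folding enthalpy. Four replicates were combined by inverse-variance weighting, and fitted temperatures were shifted up by 9.35 °C to match UV melts.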

[2] = folding enthalpy; higher = less favourable; fluorescence melt of hairpins on a sequencing array, two-state fit; conditions: sodium 0.088 M
How it was run: as §1

Row | Sequence | Tm [1] | folding enthalpy [2]
1 | GCATAGCGAAAGCTCAGC ((..(((....)))..)) | 30.6 °C | -14.3 kcal/mol
2 | GATCTAGTGATAGATC ((((((....)))))) | 45.7 °C | -34.5 kcal/mol
3 | GATCTCTGGGAGATC ((((((...)))))) | 53.6 °C | -34.7 kcal/mol
4 | GCGGTAGAAATACCGC ((((((....)))))) | 66.9 °C | -36 kcal/mol
5 | GATCGTGACAACGATC ((((((....)))))) | 63.5 °C | -38.4 kcal/mol
6 | GAGGGCGAAAGCCACCTC ((((((....)))..))) | 38.1 °C | -11 kcal/mol
7 | GCAATGCGAAAGCATAGC ((.((((....)))).)) | 57.8 °C | -18.6 kcal/mol
8 | GGGGCTGGAAACAACCCC ((((.((....)).)))) | 49.2 °C | -41.2 kcal/mol
9 | GATCTACCAGTAGATC ((((((....)))))) | 48.9 °C | -32.6 kcal/mol
10 | CACTAGAAATAGTG (((((....))))) | 37.2 °C | -16.9 kcal/mol
11 | GATCGTCGTAACGATC ((((((....)))))) | 57.1 °C | -48.4 kcal/mol
12 | GTCGTCCGAAAGGAGAC (((.(((....)))))) | 49.3 °C | -20.6 kcal/mol
13 | GTCTGCGGAAACGTAGGC (.((.((....)).)).) | 42.4 °C | -26.7 kcal/mol
14 | GGAGACGAAAGTCGTTCC ((((((....)))..))) | 36.7 °C | -11.8 kcal/mol
15 | GATCCTGGCAGGATC ((((((...)))))) | 57.7 °C | -39.7 kcal/mol
16 | GAAAGTGGAAACACTTCC (.(((((....))))).) | 33.7 °C | -16.6 kcal/mol
17 | GTGAATGGAAACACTCAC ((((.((....)).)))) | 34.4 °C | -24.6 kcal/mol
18 | GCGTTTGGAAACGAATGC ((.((.(....).)).)) | 36 °C | -25.5 kcal/mol
19 | GCGTAGAGACGC ((((....)))) | 49.1 °C | -13.3 kcal/mol
20 | GAAGTCCGAAAGGAATTC (((.(((....))).))) | 50.1 °C | -30.9 kcal/mol
21 | GACCACGAAAGTGATGTC ((((((....)))..))) | 38.3 °C | -17.6 kcal/mol
22 | GCCGTTGGAAACAACAGC ((.((((....)))).)) | 41.6 °C | -18.7 kcal/mol
23 | GGTATAGCGAAAGCTACC (((..(((....)))))) | 39.6 °C | -15.4 kcal/mol
24 | GATCCGACGCGGATC ((((((...)))))) | 56.8 °C | -37.3 kcal/mol

Row | Sequence | Tm [1] | folding enthalpy [2]
25 | GGAGGCGAAAGCCTCTCC ((((((....)))..))) | 54.2 °C | -8.68 kcal/mol
26 | GTATTGGGAAACTAATAC (((((.(....).))))) | 34.8 °C | -22.2 kcal/mol
27 | GCAAGGCGAAAGCACTGC (((..((....))..))) | 46.7 °C | -19.7 kcal/mol
28 | GCAACGCGAAAGCGCTGC (((.(((....))).))) | 57.8 °C | -37.9 kcal/mol
29 | GAGATCGGAAACGGTCTC ((((.((....)).)))) | 51.3 °C | -44.5 kcal/mol
30 | GTAATCGGAAACGATTAC (((((((....))))))) | 56.4 °C | -42.4 kcal/mol
31 | GGAGGCCGAAAGGCTTCC (((.(((....))).))) | 64.2 °C | -28.9 kcal/mol
32 | GGGTTACCGAAAGGTCCC (((..(((....)))))) | 41 °C | -19.4 kcal/mol
33 | GTGCGAGGAAACTCGCGC (.(((((....))))).) | 66.2 °C | -18.2 kcal/mol
34 | GGGGACGAAAGTCGCCC ((((((....))).))) | 64.9 °C | -13.9 kcal/mol
35 | GCATGCGGAAACACACGC ((.((.(....).)).)) | 30.4 °C | -10.2 kcal/mol
36 | GCGTACGAAAGTACCCGC ((((((....)))..))) | 40.2 °C | -14.2 kcal/mol
37 | GAGGACGAAAGTCACTC ((((((....))).))) | 43.1 °C | -17.9 kcal/mol
38 | GATCAGCGAAAGCTTATC (((.(((....))).))) | 38.9 °C | -20.2 kcal/mol
39 | GGCAAGGGAAACCTTACC ((.((((....)))).)) | 37.4 °C | -29.2 kcal/mol
40 | GCCACCGAAAGGTATGGC ((((((....)))..))) | 52.8 °C | -36.9 kcal/mol
41 | GGAACCGAAAGGTAGTCC ((((((....)))..))) | 29.8 °C | -12 kcal/mol
42 | GAGAATGAAAATTCTC ((((((....)))))) | 46 °C | -31.8 kcal/mol
43 | GCGGACTCCGC ((((...)))) | 52 °C | -20.5 kcal/mol
44 | GCACAGCGAAAGCACTGC (((..((....))..))) | 35.8 °C | -11.7 kcal/mol
45 | GGTGTCGAAAGACGGACC ((((((....)))..))) | 40.3 °C | -16.6 kcal/mol
46 | GGCCAAGGAAACTTAGCC (((.(((....))).))) | 36.3 °C | -24.7 kcal/mol
47 | GATCACGTCGGTGATC ((((((....)))))) | 59.7 °C | -36.5 kcal/mol
48 | CGCGGAAAAACCGCG ((...........)) | 65.7 °C | -29.7 kcal/mol

Row | Sequence | Tm [1] | folding enthalpy [2]
49 | GCAAAAGGAAACTTTCGC ((.((((....)))).)) | 31.8 °C | -20.5 kcal/mol
50 | GATCCTGGAAGGATC ((((((...)))))) | 62.8 °C | -31.6 kcal/mol
51 | GGTTCCGGAAACGAAACC ((((.((....)).)))) | 42.9 °C | -24.8 kcal/mol
52 | GCGTTTTTACGC ((((....)))) | 55.2 °C | -26.9 kcal/mol
53 | GATCCACCTTGGATC ((((((...)))))) | 51.2 °C | -31.7 kcal/mol
54 | GGTGGCGAAAGCCACACC ((((((....)))..))) | 60 °C | -6.43 kcal/mol
55 | GACGCCGCGAAAGCGGTC (((..(((....)))))) | 34.8 °C | -6.05 kcal/mol
56 | CGGTGCCGGAAACGGCCG (((..(((....)))))) | 47.5 °C | -9.28 kcal/mol
57 | GCGTGGGCACGC ((((....)))) | 57.3 °C | -24.7 kcal/mol
58 | CGAGCGGAAACGCCCTCG ((((((....)))..))) | 35.9 °C | -12.8 kcal/mol
59 | GCTGCAGGAAACTGCGGC ((.((((....)))).)) | 61.6 °C | -41.5 kcal/mol
60 | GGAGATGAAAATCTCC ((((((....)))))) | 57.6 °C | -36.2 kcal/mol
61 | GGTCGAGCGAAAGCTACC (((..(((....)))))) | 33.3 °C | -11.9 kcal/mol
62 | GCTCACGAAAGTGGCAGC ((((((....)))..))) | 44.6 °C | -14.7 kcal/mol
63 | GATCGGCCTACCGATC ((((((....)))))) | 57.9 °C | -36.5 kcal/mol
64 | CGGCTTCGGAAACGACCG (((..(((....)))))) | 37.9 °C | -18.2 kcal/mol
65 | GCTGAGCGAAAGCAGAGC (((..((....))..))) | 45.9 °C | -17 kcal/mol
66 | GCTGGACGAAAGTCTAGC (((.(((....))).))) | 62.4 °C | -39.1 kcal/mol
67 | GATGACCGAAAGGTGATC (((.(((....))).))) | 47.7 °C | -26.9 kcal/mol
68 | AGACGGAAACGTCT (((((....))))) | 53.5 °C | -21.2 kcal/mol
69 | GACAACGAAAGTTAAGTC ((((((....)))..))) | 33.2 °C | -14.7 kcal/mol
70 | GGTAAGACGAAAGTCACC (((..(((....)))))) | 39.3 °C | -16.2 kcal/mol
